Measurements pooled from the literature.
Each line is one published result; the experiments were not run side by side.
Matrix: plasma

Structure (SMILES)	host	route	dose	notes	AUC(0-inf) [ng·h/mL]
O=C(Nc1c(Cl)cncc1Cl)c1ccc(OC(F)F)c(OCC2CC2)c1	human	oral	0.375 mg	single dose, fasted	48.7
CCc1nc2c(C)cc(N3CCN(CC(=O)N4CC(O)C4)CC3)cn2c1N(C)c1nc(-c2ccc(F)cc2)c(C#N)s1	human	oral	300 mg	single dose, fed, healthy volunteers	14900
CC(C)n1cc(C#N)c2cc(-n3cc(C(=O)O)cn3)ccc21	human	oral	50 mg	single dose, fasted, healthy volunteers	7120
Cn1cc(-c2ccc(S(=O)(=O)[C@@H]3C[C@@H](C(=O)NC4(C#N)CC4)N(C(=O)C4(C(F)(F)F)CC4)C3)c(C(F)(F)F)c2)cn1	human	oral	1 mg	single dose, fasted, healthy volunteers	44.9
COc1ccc([C@@H]2CN(C(=O)[C@@H](O)CO)C[C@@]2(C)[C@@H](C)O)cc1OC1CN(c2ccc(C)cn2)C1	human	oral	10 mg	single dose, healthy volunteers	3160
CS(=O)(=O)CCC#N	human	oral	100 mg	single dose, fasted	77000
O=C(/C=C/c1cccc(S(=O)(=O)Nc2ccccc2)c1)NO	human	intravenous	1800 mg/m²	patients	55200
CO[C@H]1CC[C@H](N2C(=O)CNc3ncc(-c4ccc(C(C)(C)O)nc4)nc32)CC1	human	oral	30 mg	patients	1230
CC(C)(O)c1ccccc1-c1ccc2[nH]c(/C=C/c3ccc(C(F)(F)F)cc3)nc2c1	male human	oral	50 mg	single dose, fasted, healthy volunteers	7820
C[C@@]1(c2cc(NC(=O)c3ccc(C#N)cn3)ccc2F)C=CSC(N)=N1	human	oral	90 mg	single dose	8950
CCCOc1ccc([C@H]2CNC(=O)N2c2ccc3[nH]cnc3c2)cc1	human	oral	200 mg	single dose, fasted, healthy volunteers	2330
CC(C)(Sc1ccncc1-c1ccc(C#N)c2ccccc12)C(=O)O	male human	oral	20 mg	single dose, fed, healthy volunteers	415
